ChEMBL document CHEMBL1146514, “New peptaibols from Mycogone cervina” (J Nat Prod, 2004)
≈ marks a conversion by molar mass, not a printed value. Calls of active or inactive are those of the source. The rule behind the calls is not given here. Where a SMILES comes first, the peptide text is derived from it. [ ]: non-standard residue; d: D form. The star is where a group is joined. X1 = CC(=O)OC[C@H](CC(C)C)N*; Aib = CC(C)(N)C(=O)O

Key:
[1] = system: Brevibacillus brevis; assay: Antimicrobial activity against Bacillus brevis ATCC 9999 at 100 ug/disk after 24 hrs by standard disk assay; format: functional; conditions: ATCC 9999, 24 h, read-out: IZ
How it was run: (§1)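 Bacteria grown on nutrient agar at 37 °C. Test plates seeded with 5×10^5 cells per mL. Compound loaded onto 6 mm filter disks placed on the agar. Inhibition zone diameters read after 24 h.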

[2] = system: Micrococcus luteus; assay: Antimicrobial activity against Micrococcus luteus ATCC 21415 at 100 ug/disk after 24 hrs by standard disk assay; format: functional; conditions: ATCC 21415, 24 h, read-out: IZ; how it was run: as §1
[3] = system: Bacillus subtilis; assay: Antimicrobial activity against Bacillus subtilis ATCC 6633 at 100 ug/disk after 24 hrs by standard disk assay; format: functional; conditions: ATCC 6633, 24 h, read-out: IZ; how it was run: as §1
[4] = Cytotoxicity against human COLO320 cells; format: functional, cell-based; conditions: COLO 320
How it was run: (§2)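 Cells were grown and assayed in RPMI 1640 medium, and the IC50 was reported.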

[5] = system: L1210; assay: Cytotoxicity against mouse L1210 cells; format: functional, cell-based; how it was run: as §2
[6] = system: L1210; assay: Cytotoxicity against mouse L1210 cells at 100 ug/ml; format: functional, cell-based

Row | SMILES | zone of inhibition at 100 µg/disc [1] [mm] | zone of inhibition at 100 µg/disc [2] [mm] | zone of inhibition at 100 µg/disc [3] [mm] | IC50 [4] [µg/mL] | IC50 [5] [µg/mL] | Activity [6]
1 | CC(=O)N[C@@H](CC(C)C)C(=O)NC(C)(C)C(=O)N1CCC[C@H]1C(=O)NC(C)(C)C(=O)N[C@@H](CC(C)C)C(=O)NC(C)(C)C(=O)N1CCC[C@H]1C(=O)N[C@@H](C)C(=O)NC(C)(C)C(=O)N1CCC[C@H]1C(=O)N[C@H](C(=O)N[C@H](COC(C)=O)CC(C)C)C(C)C (Ac-L[Aib]P[Aib]L[Aib]PA[Aib]PV-X1) | 10 | 16 | 11 | 40 (≈ 32.5 µM) | 32 (≈ 26 µM) | –
2 | CC(=O)N[C@@H](CC(C)C)C(=O)NC(C)(C)C(=O)N1CCC[C@H]1C(=O)NC(C)(C)C(=O)N[C@@H](CC(C)C)C(=O)NC(C)(C)C(=O)N1CCC[C@H]1C(=O)N[C@@H](C)C(=O)NC(C)(C)C(=O)N1CCC[C@H]1C(=O)N[C@H](C(=O)N[C@H](CO)CC(C)C)C(C)C [CERVININ] | 7 | 15 | 8 | 80 (≈ 67.4 µM) | – | inactive
